Activity calls are given as the source filed them. No cut-off for these calls is given here.
What was measured:
Mus musculus [1] = test: Toxicity in B10.R3 mouse collagen-induced arthritis model assessed as change in serum insulin level at 30 mg/kg, po qd for 5 weeks by ELISA relative to control; assay type: organism-based; set-up: dose 30 mg/kg, route oral; conditions: in vivo, 840 h
Mus musculus [2] = test: Toxicity in B10.R3 mouse collagen-induced arthritis model assessed as change in serum triglyceride level at 3 mg/kg, po qd for 5 weeks relative to control; assay type: organism-based; set-up: dose 3 mg/kg, route oral; conditions: in vivo, 840 h
Procedure, shortened: (§1)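 Arthritic B10.RIII CIA mice were dosed orally once daily for 5 weeks. At day 35 they were anesthetized with ketamine (50 mg/kg) and xylazine (15 mg/kg). Body fat was assessed by whole-body density scan. Serum triglycerides were measured by enzymatic kit (Wako L-Type TG-H) and free fatty acids by NEFA-C. Results are expressed as % change versus vehicle and compared by t-test.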

Mus musculus [3] = test: Toxicity in B10.R3 mouse collagen-induced arthritis model assessed as change in body fat level at 30 mg/kg, po qd for 5 weeks relative to control; assay type: organism-based; set-up: dose 30 mg/kg, route oral; conditions: in vivo, 840 h; procedure, shortened: as §1
Mus musculus [4] = test: Toxicity in B10.R3 mouse collagen-induced arthritis model assessed as change in serum triglyceride level at 30 mg/kg, po qd for 5 weeks relative to control; assay type: organism-based; set-up: dose 30 mg/kg, route oral; conditions: in vivo, 840 h; procedure, shortened: as §1
Mus musculus [5] = test: Toxicity in B10.R3 mouse collagen-induced arthritis model assessed as change in serum free fatty acids level at 30 mg/kg, po qd for 5 weeks relative to control; assay type: organism-based; set-up: dose 30 mg/kg, route oral; conditions: in vivo, 840 h; procedure, shortened: as §1
Mus musculus [6] = test: Toxicity in B10.R3 mouse collagen-induced arthritis model assessed as change in body weight at 30 mg/kg, po qd for 5 weeks relative to control; assay type: organism-based; set-up: dose 30 mg/kg, route oral; conditions: in vivo, 840 h
Mus musculus [7] = species: Mus musculus; test: animal or person; conditions: B10.R3, po, 840 h, read-out: INH
Mus musculus [8] = test: Toxicity in B10.R3 mouse collagen-induced arthritis model assessed as change in body fat level at 3 mg/kg, po qd for 5 weeks relative to control; assay type: organism-based; set-up: dose 3 mg/kg, route oral; conditions: in vivo, 840 h; procedure, shortened: as §1
Mus musculus [9] = test: Toxicity in B10.R3 mouse collagen-induced arthritis model assessed as change in body weight at 3 mg/kg, po qd for 5 weeks relative to control; assay type: organism-based; set-up: dose 3 mg/kg, route oral; conditions: in vivo, 840 h
Mus musculus [10] = test: Antiarthritic activity in B10.R3 mouse collagen-induced arthritis model assessed as AUC of disease progression inhibition at 30 mg/kg, po qd for 5 weeks; assay type: functional; conditions: B10.R3, 840 h
Procedure, shortened: (§2)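 B10.RIII mice immunized with porcine type II collagen plus complete Freund's adjuvant were enrolled at the first signs of arthritis. They were dosed orally once daily for 5 weeks; vehicle was 30% Cremophor RH. All four paws were scored 1–4 (maximum 16 per animal). Disease-score AUCs from 10 mice per group were compared with vehicle by Mann–Whitney test.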

Mus musculus [11] = test: Antiinflammatory activity in mouse plasma assessed as inhibition of LPS-induced TNFalpha production at 10 mg/kg, po administered 1 hr before LPS challenge measured after 1 hr; assay type: functional
Procedure, shortened: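 Mice received compound orally in Cremophor RH 1 h before LPS challenge. Plasma TNF-α was measured 1 h after challenge. n = 8 per group; doses were 3 and 10 mg/kg.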

Mus musculus [12] = test: Toxicity in B10.R3 mouse collagen-induced arthritis model assessed as change in serum insulin level at 3 mg/kg, po qd for 5 weeks by ELISA relative to control; assay type: organism-based; set-up: dose 3 mg/kg, route oral; conditions: in vivo, 840 h
Mus musculus [13] = test: Antiarthritic activity in B10.R3 mouse collagen-induced arthritis model assessed as AUC of disease progression inhibition at 10 mg/kg, po qd for 5 weeks; assay type: functional; conditions: B10.R3, 840 h; procedure, shortened: as §2
Mus musculus [14] = test: Toxicity in B10.R3 mouse collagen-induced arthritis model assessed as change in serum free fatty acids level at 3 mg/kg, po qd for 5 weeks relative to control; assay type: organism-based; set-up: dose 3 mg/kg, route oral; conditions: in vivo, 840 h; procedure, shortened: as §1
Glucocorticoid receptor [15] = biological target: T1, Glucocorticoid receptor (Homo sapiens, UniProt P04150); test: Displacement of tetramethylrhodamine-labeled Dexamethasone from human recombinant glucocorticoid receptor expressed in baculovirus infected insect cells by fluorescence polarization assay
T1 sequence (P04150 whole entry): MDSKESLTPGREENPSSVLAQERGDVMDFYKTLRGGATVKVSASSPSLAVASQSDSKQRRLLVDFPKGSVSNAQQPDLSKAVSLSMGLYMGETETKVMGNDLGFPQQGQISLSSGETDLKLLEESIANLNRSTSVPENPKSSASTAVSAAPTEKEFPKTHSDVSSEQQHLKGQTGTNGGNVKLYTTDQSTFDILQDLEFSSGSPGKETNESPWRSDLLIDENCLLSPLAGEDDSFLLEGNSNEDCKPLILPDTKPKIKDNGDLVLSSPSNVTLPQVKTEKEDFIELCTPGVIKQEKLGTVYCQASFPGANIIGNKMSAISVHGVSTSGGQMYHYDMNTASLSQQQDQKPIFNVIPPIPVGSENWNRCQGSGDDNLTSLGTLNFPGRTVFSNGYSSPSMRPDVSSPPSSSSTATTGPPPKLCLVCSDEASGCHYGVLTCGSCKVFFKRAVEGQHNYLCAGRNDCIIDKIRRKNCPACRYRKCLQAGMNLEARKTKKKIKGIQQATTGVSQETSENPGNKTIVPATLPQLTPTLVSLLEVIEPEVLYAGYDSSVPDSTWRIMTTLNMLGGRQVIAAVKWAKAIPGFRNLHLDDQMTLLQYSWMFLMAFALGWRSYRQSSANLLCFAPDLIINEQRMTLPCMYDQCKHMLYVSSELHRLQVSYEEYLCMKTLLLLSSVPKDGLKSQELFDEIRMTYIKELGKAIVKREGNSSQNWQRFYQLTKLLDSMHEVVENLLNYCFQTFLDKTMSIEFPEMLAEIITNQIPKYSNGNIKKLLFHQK

[16] = biological target: T2, Androgen receptor (Homo sapiens) (UniProt P10275); test: Displacement of [3H]-testosterone from human recombinant androgen receptor expressed in baculovirus infected insect cells at 1100 nM
T2 sequence (whole entry): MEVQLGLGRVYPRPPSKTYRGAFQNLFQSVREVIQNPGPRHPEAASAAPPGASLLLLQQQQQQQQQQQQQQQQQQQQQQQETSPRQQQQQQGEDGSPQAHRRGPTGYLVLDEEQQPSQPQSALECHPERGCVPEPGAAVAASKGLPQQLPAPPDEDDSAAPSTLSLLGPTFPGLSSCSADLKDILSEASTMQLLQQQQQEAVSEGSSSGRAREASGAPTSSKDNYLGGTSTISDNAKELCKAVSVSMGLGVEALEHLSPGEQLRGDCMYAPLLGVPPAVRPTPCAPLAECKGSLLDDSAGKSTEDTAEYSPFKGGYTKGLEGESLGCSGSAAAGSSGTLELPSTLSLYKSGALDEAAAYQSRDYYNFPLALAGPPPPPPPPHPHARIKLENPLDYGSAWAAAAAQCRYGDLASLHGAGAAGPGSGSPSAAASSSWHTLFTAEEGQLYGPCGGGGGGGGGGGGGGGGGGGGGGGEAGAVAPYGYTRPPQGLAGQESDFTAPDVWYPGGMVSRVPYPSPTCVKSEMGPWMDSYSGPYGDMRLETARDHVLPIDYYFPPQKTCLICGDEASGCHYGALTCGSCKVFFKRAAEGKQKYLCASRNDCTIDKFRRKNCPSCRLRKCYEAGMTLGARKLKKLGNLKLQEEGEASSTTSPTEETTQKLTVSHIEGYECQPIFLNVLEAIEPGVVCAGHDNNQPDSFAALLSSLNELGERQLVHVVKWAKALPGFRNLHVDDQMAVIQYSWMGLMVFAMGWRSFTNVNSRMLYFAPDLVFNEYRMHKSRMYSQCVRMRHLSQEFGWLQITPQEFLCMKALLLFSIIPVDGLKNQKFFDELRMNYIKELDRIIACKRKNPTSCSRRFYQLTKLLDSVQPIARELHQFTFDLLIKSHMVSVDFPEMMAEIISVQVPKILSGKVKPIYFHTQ
Procedure, shortened: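 Competition of test compound at a single concentration against 10 nM ³H-testosterone for binding to recombinant human AR in lysates of baculovirus-infected cells. Dihydrotestosterone at 2 µM served as the positive control. Results are expressed as % of control.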

[17] = biological target: T3, Glucocorticoid receptor (Homo sapiens) (UniProt P04150); test: Transactivation activity of glucocorticoid receptor in HFF assessed as induction of aromatase activity by measuring beta-estradiol activity after 18 to 24 hrs by ELISA relative to Dexamethasone
T3 sequence (whole entry): T1 sequence (P04150 whole entry)

Glucocorticoid receptor [18] = biological target: T1, Glucocorticoid receptor; test: Agonist activity at glucocorticoid receptor in HFF assessed as inhibition of IL1-induced IL-6 production after 18 to 24 hrs; assay type: functional
Glucocorticoid receptor [19] = biological target: T1, Glucocorticoid receptor; test: Transactivation activity of glucocorticoid receptor in HFF assessed as induction of aromatase activity by measuring beta-estradiol activity after 18 to 24 hrs by ELISA; conditions: read-out: EC50
Progesterone receptor = biological target: T4, Progesterone receptor (Homo sapiens, UniProt P06401); test: Displacement of tetramethylrhodamine-labeled RU-486 from human recombinant progesterone receptor expressed in baculovirus infected insect cells by fluorescence polarization assay
T4 sequence (P06401 whole entry): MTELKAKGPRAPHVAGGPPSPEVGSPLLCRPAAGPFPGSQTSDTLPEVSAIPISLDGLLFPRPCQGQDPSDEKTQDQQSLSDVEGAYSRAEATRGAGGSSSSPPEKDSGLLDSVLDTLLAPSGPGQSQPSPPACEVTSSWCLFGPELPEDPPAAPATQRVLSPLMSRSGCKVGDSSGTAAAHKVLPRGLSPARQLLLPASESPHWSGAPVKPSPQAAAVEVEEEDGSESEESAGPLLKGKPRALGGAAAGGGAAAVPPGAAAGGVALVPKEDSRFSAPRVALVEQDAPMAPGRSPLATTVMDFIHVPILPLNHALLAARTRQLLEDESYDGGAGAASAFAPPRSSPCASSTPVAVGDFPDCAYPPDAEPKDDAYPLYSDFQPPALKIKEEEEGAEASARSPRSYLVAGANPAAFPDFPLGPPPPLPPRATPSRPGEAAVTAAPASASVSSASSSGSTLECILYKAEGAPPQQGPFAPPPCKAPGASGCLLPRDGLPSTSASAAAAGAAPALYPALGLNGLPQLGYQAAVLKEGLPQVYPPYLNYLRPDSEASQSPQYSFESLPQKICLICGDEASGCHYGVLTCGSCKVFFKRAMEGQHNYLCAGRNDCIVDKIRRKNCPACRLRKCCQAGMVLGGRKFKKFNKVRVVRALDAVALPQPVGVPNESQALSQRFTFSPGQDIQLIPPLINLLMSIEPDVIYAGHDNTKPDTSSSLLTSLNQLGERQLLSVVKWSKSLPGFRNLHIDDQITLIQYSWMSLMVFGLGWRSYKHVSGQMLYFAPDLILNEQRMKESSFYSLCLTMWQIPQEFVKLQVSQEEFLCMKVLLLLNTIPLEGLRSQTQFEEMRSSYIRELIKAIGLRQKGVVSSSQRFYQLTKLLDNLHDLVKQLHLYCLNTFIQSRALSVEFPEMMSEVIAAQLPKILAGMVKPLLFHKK
Procedure, shortened: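 Fluorescence polarization competition assays with recombinant human receptors in lysates of baculovirus-infected insect cells. Reactions contained 1% DMSO and ran 1 h at room temperature.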

Row | IC50 (Glucocorticoid receptor [15]) [nM] | Activity [16] | Efficacy [17] [%] | IC50 (Glucocorticoid receptor [18]) [nM] | EC50 (Glucocorticoid receptor [19]) [nM] | IC50 (Progesterone receptor) [nM] | SMILES | Activity (Mus musculus [1]) [%] | Activity (Mus musculus [2]) [%] | Activity (Mus musculus [3]) [%] | Activity (Mus musculus [4]) [%] | Activity (Mus musculus [5]) [%] | Activity (Mus musculus [6]) [%] | inhibition in vivo at 3 mg/kg (Mus musculus [7]) [%] | Activity (Mus musculus [8]) [%] | Activity (Mus musculus [9]) [%] | inhibition in vivo at 30 mg/kg (Mus musculus [10]) [%] | inhibition in vivo at 10 mg/kg (Mus musculus [11]) [%] | Activity (Mus musculus [12]) [%] | inhibition in vivo at 10 mg/kg (Mus musculus [13]) [%] | Activity (Mus musculus [14]) [%]
1 |  |  |  |  |  |  | C[C@]12C=CC(=O)C=C1CC[C@@H]1[C@@H]2[C@@H](O)C[C@@]2(C)[C@H]1CC[C@]2(O)C(=O)CO [PREDNISOLONE] | 190 | -11 | 70 | 55 | 25 | 9 | 42 | 36 | 1.1 | 80 | 84 | 37 | 62 | 8
2 | 22 | inactive | 93 | 7 | 23 | 290 | COc1ccc(F)cc1C(C)(C)CC(O)(Cc1cc2ccccc2[nH]1)C(F)(F)F (racemic) |  |  |  |  |  |  |  |  |  |  |  |  |  | 

Source: ChEMBL document CHEMBL1909618, “Non-steroidal dissociated glucocorticoid agonists: indoles as A-ring mimetics and function-regulating pharmacophores” (Bioorg Med Chem Lett, 2011)
